Assay outcomes (PubChem BioAssay)
zfTRPN1 agonist = activates the zebrafish TRPN1 channel | 220,000 compounds, 0.18% hits | HEK293 zebrafish TRPN1-YFP, Fluo-8 calcium fluorescence; 100% = response to 87 µM carbachol | activation, % at 3 µM;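 active = activation above its plate's cutoff, the mean activation of test wells on that plate plus 3 SD, cut at about 19% in these data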;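 also: 0% = DMSO alone and 100% = 87 µM carbachol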
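Material: zebrafish TRPN1-YFP in HEK293 cells. Doses: one dose of 3 µM, 0.3% DMSO. Incubation: dye 1 h 37 °C plus 30 min RT. Measured by: intracellular calcium fluorescence with Fluo-8.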
TRPML3 ag = human mucolipin-3 channel agonism | Q8TDD5 | HEK293 TRPML3-YFP, Fluo-8 calcium fluorescence; 100% = the carbachol control signal | activation, % at 3 µM | 220,000 compounds, 0.29% hits;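 active = activation above its plate's cutoff, the mean activation of the plate's test wells plus 3 SD, cut at about 12% in these data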;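 also: 0% = DMSO only wells and 100% = carbachol wells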
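Test system – HEK293 line with stable expression of human TRPML3-YFP channel · Control set – carbachol 87 µM final as high control (100%), DMSO as low control (0%) · Signal – Fluo-8 calcium dye fluorescence, ex 470-495, em 515-575 nm · Incubation – 1-h 37 °C dye load, 5-s basal, 120-s post-compound reads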
OXTR agonist = human OXTR agonism; P30559; CHO-OTR cells, Fluo-8 calcium fluorescence; normalized: DMSO 0%, oxytocin 100%; activation, % at 3 µM; 320,000 compounds, 0.32% hits; AID 2435;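 active = activation above the mean of all tested compounds plus 3 SD, cutoff set per screening run, cut at about 20% in these data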;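 also: peak over basal fluorescence ratio from a 100 s FLIPR kinetic read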
V1aR counter = counter-screen for oxytocin receptor agonists: human V1a receptor agonists; P37288; 320,000 compounds, 0.25% hits; CHO-V1R cells, Fluo-8 calcium fluorescence, agonist mode; 0% DMSO, 100% 3 nM vasopressin; activation, % at 3 µM;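 active = activation above the mean activation of all tested compounds plus 3 SD, per screening run, cut at about 20% in these data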;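 also: signal is peak over basal fluorescence ratio across a 100 second FLIPR read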
Target sequence (P37288 whole entry, looked up): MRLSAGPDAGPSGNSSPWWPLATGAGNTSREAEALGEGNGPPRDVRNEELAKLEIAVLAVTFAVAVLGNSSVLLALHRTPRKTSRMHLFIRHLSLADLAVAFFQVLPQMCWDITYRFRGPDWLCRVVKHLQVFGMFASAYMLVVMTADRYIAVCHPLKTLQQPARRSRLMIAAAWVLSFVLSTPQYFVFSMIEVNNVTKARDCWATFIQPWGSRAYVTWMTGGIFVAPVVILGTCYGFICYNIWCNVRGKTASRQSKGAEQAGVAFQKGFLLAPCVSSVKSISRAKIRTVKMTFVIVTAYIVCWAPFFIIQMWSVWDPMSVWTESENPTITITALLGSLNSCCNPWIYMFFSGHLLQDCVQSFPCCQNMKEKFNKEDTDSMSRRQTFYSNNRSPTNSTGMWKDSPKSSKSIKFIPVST
OXTR potentiate = human OXTR potentiation; P30559; 320,000 compounds, 0.061% hits; activation, % at 3 µM; CHO-OTR cells, Fluo-8 calcium fluorescence, potentiator mode; 0% = oxytocin EC15, 100% = EC100;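 active = activation above that plate's cutoff, the mean activation of tested compounds plus 3 SD, cut at about 6.6% in these data, passing the limit was not always enough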;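 also: 100% uses oxytocin at 75 nM as the full agonist control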
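test system = CHO-OTR cells, human receptor | compound = single-point 3.0 µM | schedule = 6 min compound pre-incubation at room temperature, 100 s kinetic read | signal = Fluo-8 no-wash calcium dye fluorescence, excitation 470-495 nm, emission 515-575 nm | repeats = single well per compound, singlicate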
OXTR pot cf = confirmation of human oxytocin receptor potentiators | shares compounds with OXTR potentiate | CHO-OTR cells, Fluo-8 calcium fluorescence, potentiation; scaled from low-dose to maximal oxytocin | activation, % at 3 µM | 180 tested, under 10 active | AID 434985;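 active = mean percent activation over triplicates above a cutoff set from solvent-only control plates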;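 also: compounds tested in the presence of an EC15 dose of oxytocin; 0% = EC15 oxytocin with DMSO and 100% = EC100 oxytocin with DMSO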
* marks the source's active call; other numbers are inactive results; · = no result shown. Rows were chosen to be rich in hits. Some 0.55% of all compounds tested hit in one or more screens of this group.

SMILES	zfTRPN1 agonist	TRPML3 ag	OXTR agonist	V1aR counter	OXTR potentiate	OXTR pot cf
CNC(=O)c1c(NC(=O)CS(=O)(=O)c2ccccc2)sc(C)c1C	·	·	0	-1	-7	·
COc1ccc(S(=O)(=O)Nc2ccc(NC(C)=O)cc2)cc1	1	0	1	0	-4	·
O=C(CCCSc1nc2ccccc2[nH]1)NCc1ccccc1	-1	-1	-1	3	12*	-8
COc1ccc(C(=O)NNC(=O)c2ccc(F)c(S(=O)(=O)N3CCOCC3)c2)cc1	·	·	2	1	14*	-5
CCOc1ccc(-n2cnc3scc(-c4ccc(OC)c(OC)c4)c3c2=O)cc1	0	0	-2	-1	11*	-3
CCOC(=O)c1sc(NC(=O)CCN2CCN(CC)CC2)c(C(=O)OCC)c1C	1	1	1	1	7	·
Cc1ccc(-n2nc3c(c2NC(=O)C(C)C)CS(=O)(=O)C3)c(C)c1	·	·	2	0	-2	·
CCN(CC)S(=O)(=O)c1ccc(C)c(NC(=O)c2cc(C)oc2C)c1	-2	0	0	-1	13*	-6
O=C(NN=C1CCCC1)c1sc2ccccc2c1Cl	1	1	-1	0	-9	·
COc1ccc(NC(=O)c2ccc3ccccc3c2OC)cc1	·	·	-2	0	-7	·
CCn1cc(S(=O)(=O)Nc2cc(C(=O)OC)ccc2C)cn1	·	·	0	0	1	·
CC(Oc1ccc(-c2ccccc2)cc1)C(=O)N/N=C/c1cccnc1 (configuration not stated)	·	·	4	7	-10	·
Cn1c(=O)c2[nH]c(-c3ccccc3Cl)c(O)c2n(C)c1=O	11	7	1	3	22*	-5
O=C(NNC(=O)c1ccc(-c2ccccc2)cc1)c1ccccc1	2	1	2	1	12*	-9
Cc1csc(N/N=C/c2ccc([N+](=O)[O-])cc2)n1	·	·	1	1	-3	·
O=C(O)c1ccc(-c2nnn(Cc3ccccc3F)n2)cc1	1	1	2	2	7.6*	-4
Fc1ccc2c(-c3cccc(C(F)(F)F)c3)c(-c3ccccc3)ncc2c1	·	·	0	1	9.4*	-8
O=C(CSc1cnc2ccccc2n1)c1ccc(F)cc1	1	1	-2	0	-6	·
O=C1c2nccnc2C(=O)N1c1ccc(F)cc1	1	1	1	1	10*	-1
COc1ccc(C)cc1N/C(N)=N/c1nc(C)cc(C)n1	1	0	2	2	0	·
Cc1cc(SCC(=O)c2ccc(Cl)cc2)nc(=O)[nH]1	·	·	0	2	12*	1
COc1ccc(-c2nnc(Nc3ccc(OC)c(C(=O)N4CCCCC4)c3)c3ccccc23)cc1	-3	-1	0	2	13*	1
COc1ccc(S(=O)(=O)N(C)c2ccc(C(=O)NCC3CCCO3)cc2)cc1OC (configuration not stated)	·	·	2	1	14*	-4
CCCCCc1ccc(OCCCC[n+]2ccccc2)c(CCCCC)c1	-2	0	9	18	-7	·
O=S(=O)(Nc1ccccc1)c1cccc2nsnc12	·	·	0	0	-5	·
SMILES	zfTRPN1 agonist	TRPML3 ag	OXTR agonist	V1aR counter	OXTR potentiate	OXTR pot cf
COc1ccc(N(CC(=O)NCCSCc2ccco2)S(=O)(=O)c2ccccc2)cc1Cl	·	·	1	3	-14	·
COc1cccc(NC(=O)CCC2CCN(Cc3nccs3)CC2)c1	·	·	-1	4	-9	·
COC(=O)Cn1c(=NC(=O)CSCC(=O)NC2CCCCC2)sc2cc(OC)ccc21	1	0	-1	-1	17*	-4
O=C(NCc1ccccn1)c1ccc(Cl)c(S(=O)(=O)Nc2ccccc2C(=O)NCc2ccccn2)c1	0	0	-2	1	14*	-5
COc1ccc2c(c1)OC[C@H]1[C@H]2N2C(=O)c3cc(F)ccc3NC(=O)[C@@]2(C)[C@H]1c1ccccc1	·	·	2	2	13*	-8
Cc1ccc(C(=O)CSc2cc(C)[nH]c(=O)n2)cc1	·	·	-2	-1	-1	·
CCOC(=O)C1=C(C)Nc2nc(SCC(=O)OC)nn2C1c1cc(F)cc(F)c1 (configuration not stated)	0	1	-2	-1	11*	-13
N#CCc1nc2ccccc2c(=O)[nH]1	0	1	0	2	-1	·
CC1CCc2nn(CC(=O)NCc3ccc(F)cc3)cc2C1 (configuration not stated)	-2	-1	-1	-1	-9	·
O=C(O)CN(c1ccccc1F)S(=O)(=O)c1ccccc1	1	0	1	0	11*	-5
CN1C(=O)c2ccc(N3CCCC3)cc2C1=O	1	1	4	4	-5	·
CC(=O)c1cc(CN2CCN(C(C)C)C(CCO)C2)cs1 (configuration not stated)	2	0	2	0	12*	-3
COc1ccc(CN(C)C(=O)Cn2cnc3c(OCc4ccccc4)ncnc32)cc1OC	·	·	-1	0	1	·
COC(=O)c1cc(C(=O)Nc2cccc(C)n2)cc([N+](=O)[O-])c1	-1	0	-1	-1	9.1*	0
Cc1ccc(C)c(NC(=O)CCN2C(=O)C3CC=CCC3C2=O)c1 (configuration not stated)	·	·	1	1	15*	-3
Cc1ccc2c(c1)-n1c(nc3cc(Cl)ccc3c1=O)C(CC(C)C)NC2=O (configuration not stated)	·	·	-1	1	13*	0
CC(=O)NC1=NN(C(C)=O)C(C)(CCS(=O)(=O)c2ccc(Br)cc2)S1 (configuration not stated)	-1	0	3	1	13*	-6
Cc1c(C(=O)NCCc2ccccc2)oc2ccccc12	·	·	-2	-1	11*	-10
Nc1ccn(CC(=O)NCCc2ccccn2)c(=O)n1	·	·	0	0	-3	·
